MIC and ED50 data for eight molecules are collected here from ChEMBL document CHEMBL1126625, “7-Azetidinylquinolones as antibacterial agents. Synthesis and structure-activity relationships” (J Med Chem, 1993).

Values after ≈ are worked out from the molar mass of the structure shown.

Holding throughout (assay type): functional
The subject of one experiment is Proteus vulgaris. Description: Minimum inhibitory concentration (MIC) preventing growth of Proteus vulgaris.
In experiment [1] the test system is Staphylococcus aureus. Description: Minimum inhibitory concentration (MIC) preventing growth of […].
For experiment [2], the system named is Escherichia coli. As to the kind of experiment: Minimum inhibitory concentration (MIC)preventing growth of Escherichia coli.
The next experiment concerns Enterobacter cloacae. Description: Minimum inhibitory concentration (MIC)preventing growth of Enterobacter cloacae.
Another experiment concerns Enterococcus faecalis. Description: Minimum inhibitory concentration (MIC) preventing growth of Streptococcus faecalis ATCC 10541.
Experiment [3] deals with Escherichia coli. Description: Efficacy on systemic infections after oral administration in mice was determined against Escherichia coli HM-42. The essentials:
(§1)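 Mouse protection test using 4 groups of 10 mice. Mice were infected intraperitoneally with a bacterial suspension slightly above LD100. A single oral dose was given immediately after infection, with four doses, one per group, chosen from in vitro activity. Survival was scored after one week, and ED50 (total mg/kg protecting 50% of mice) was interpolated from group survival rates.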

Experiment [4] has as its system Pseudomonas aeruginosa. As to the kind of experiment: Efficacy on systemic infections after oral administration in mice was determined against Pseudomonas aeruginosa HS-116. In a few lines: as §1
The subject of another experiment is Klebsiella pneumoniae. As to the kind of experiment: Minimum inhibitory concentration (MIC)preventing growth of Klebsiella pneumoniae.
The next experiment deals with Morganella morganii. Description: Minimum inhibitory concentration (MIC) preventing growth of Morganella morganii.
For experiment [5], the system named is Staphylococcus aureus. Description: Efficacy on systemic infections after oral administration in mice was determined against […] HS-93. In a few lines: as §1
Experiment [6] relates to Staphylococcus epidermidis. As to the kind of experiment: Minimum inhibitory concentration (MIC) preventing growth of Staphylococcus epidermidis.
Experiment [7] concerns Pseudomonas aeruginosa. Description: Minimum inhibitory concentration (MIC)preventing growth of Pseudomonas aeruginosa.
In the next experiment the test system is Bacillus cereus. Description: Minimum inhibitory concentration (MIC) preventing growth of Bacillus cereus.
The test system of a further experiment is Bacillus subtilis. As to the kind of experiment: Minimum inhibitory concentration (MIC) preventing growth of Bacillus subtilis.

As for `CC1(N)CN(c2c(F)c(N)c3c(=O)c(C(=O)O)cn(C4CC4)c3c2F)C1`, the MIC (as a rule, the least concentration at which growth counts as inhibited) against Proteus vulgaris is 0.12 µg/mL (≈ 0.329 µM); against Staphylococcus aureus [1], 0.06 µg/mL (≈ 0.165 µM); in the experiment on Escherichia coli [2], 0.015 µg/mL (≈ 0.0412 µM); against Enterobacter cloacae, 0.015 µg/mL (≈ 0.0412 µM); against Enterococcus faecalis, 0.25 µg/mL (≈ 0.686 µM); with Klebsiella pneumoniae, 0.015 µg/mL (≈ 0.0412 µM). Also, the MIC is 0.015 µg/mL (≈ 0.0412 µM) against Morganella morganii; 0.06 µg/mL (≈ 0.165 µM) in experiment [6]; 0.5 µg/mL (≈ 1.37 µM) against Pseudomonas aeruginosa [7]; 0.06 µg/mL (≈ 0.165 µM) in the experiment on Bacillus cereus; 0.015 µg/mL (≈ 0.0412 µM) against Bacillus subtilis. In addition, the ED50 (commonly the midpoint of the dose-response relation) in the experiment with Escherichia coli [3] was determined as 3.3 mg/kg; with Pseudomonas aeruginosa [4], 71 mg/kg; with Staphylococcus aureus [5] it was 7.2 mg/kg.
As to `NC1CN(c2nc3c(cc2F)c(=O)c(C(=O)O)cn3-c2ccc(F)cc2F)C1`, the MIC is 0.5 µg/mL (≈ 1.28 µM) against Proteus vulgaris; 0.25 µg/mL (≈ 0.64 µM) against Staphylococcus aureus [1]; 0.12 µg/mL (≈ 0.307 µM) against Escherichia coli [2]; 0.12 µg/mL (≈ 0.307 µM) against Enterobacter cloacae; 2 µg/mL (≈ 5.12 µM) in the experiment with Enterococcus faecalis; 0.015 µg/mL (≈ 0.0384 µM) against Klebsiella pneumoniae. Besides, the MIC with Morganella morganii is 0.25 µg/mL (≈ 0.64 µM); in experiment [6] it was 0.25 µg/mL (≈ 0.64 µM); against Pseudomonas aeruginosa [7], 2 µg/mL (≈ 5.12 µM); in the experiment on Bacillus cereus, 0.25 µg/mL (≈ 0.64 µM); in the experiment with Bacillus subtilis it was 0.12 µg/mL (≈ 0.307 µM). Further, the ED50 was 1.5 mg/kg with Escherichia coli [3], 75.2 mg/kg in the experiment with Pseudomonas aeruginosa [4] and 5.3 mg/kg in the experiment on Staphylococcus aureus [5].
Take `CCn1cc(C(=O)O)c(=O)c2c(N)c(F)c(N3CC(N)C3)c(F)c21`: the MIC worked out at 0.5 µg/mL (≈ 1.48 µM) in the experiment on Proteus vulgaris; 0.5 µg/mL (≈ 1.48 µM) against Staphylococcus aureus [1]; 0.12 µg/mL (≈ 0.355 µM) against Escherichia coli [2]; 0.12 µg/mL (≈ 0.355 µM) in the experiment with Enterobacter cloacae; 0.25 µg/mL (≈ 0.739 µM) with Enterococcus faecalis; 0.25 µg/mL (≈ 0.739 µM) with Klebsiella pneumoniae. Moreover, the MIC amounted to 0.12 µg/mL (≈ 0.355 µM) with Morganella morganii; 0.5 µg/mL (≈ 1.48 µM) in experiment [6]; 1 µg/mL (≈ 2.96 µM) with Pseudomonas aeruginosa [7]; 0.25 µg/mL (≈ 0.739 µM) against Bacillus cereus; 2 µg/mL (≈ 5.91 µM) with Bacillus subtilis.
In the case of `CC1(N)CN(c2cc3c(cc2F)c(=O)c(C(=O)O)cn3CCF)C1`, the MIC in the experiment on Proteus vulgaris stood at 1 µg/mL (≈ 2.96 µM); against Staphylococcus aureus [1], 1 µg/mL (≈ 2.96 µM); in the experiment on Escherichia coli [2], 0.5 µg/mL (≈ 1.48 µM); in the experiment on Enterobacter cloacae it was 1 µg/mL (≈ 2.96 µM); against Enterococcus faecalis, 2 µg/mL (≈ 5.93 µM); against Klebsiella pneumoniae, 0.5 µg/mL (≈ 1.48 µM). Moreover, the MIC with Morganella morganii amounted to 0.5 µg/mL (≈ 1.48 µM); in [6], 1 µg/mL (≈ 2.96 µM); against Pseudomonas aeruginosa [7], 4 µg/mL (≈ 11.9 µM); with Bacillus cereus, 1 µg/mL (≈ 2.96 µM); against Bacillus subtilis, 0.25 µg/mL (≈ 0.741 µM).
Turning to `CNC1CN(c2nc3c(cc2F)c(=O)c(C(=O)O)cn3C2CC2)C1`, the MIC in the experiment on Proteus vulgaris is 0.25 µg/mL (≈ 0.752 µM); in the experiment with Staphylococcus aureus [1], 0.25 µg/mL (≈ 0.752 µM); with Escherichia coli [2], 0.03 µg/mL (≈ 0.0903 µM); with Enterobacter cloacae it was 0.03 µg/mL (≈ 0.0903 µM); in the experiment with Enterococcus faecalis it was 0.5 µg/mL (≈ 1.5 µM); in the experiment with Klebsiella pneumoniae, 0.03 µg/mL (≈ 0.0903 µM). Moreover, the MIC was determined as 0.06 µg/mL (≈ 0.181 µM) with Morganella morganii; 0.12 µg/mL (≈ 0.361 µM) in experiment [6]; 0.5 µg/mL (≈ 1.5 µM) in the experiment on Pseudomonas aeruginosa [7]; 0.12 µg/mL (≈ 0.361 µM) in the experiment with Bacillus cereus; 0.06 µg/mL (≈ 0.181 µM) against Bacillus subtilis.
For `CC1(n2cccc2)CN(c2c(F)cc3c(=O)c(C(=O)O)cn(C4CC4)c3c2F)C1`, the MIC in the experiment on Proteus vulgaris stood at 1 µg/mL (≈ 2.5 µM); in the experiment with Staphylococcus aureus [1] it was 0.25 µg/mL (≈ 0.626 µM); in the experiment on Escherichia coli [2], 1 µg/mL (≈ 2.5 µM); against Enterobacter cloacae, 2 µg/mL (≈ 5.01 µM); against Enterococcus faecalis, 2 µg/mL (≈ 5.01 µM); against Klebsiella pneumoniae it was 0.25 µg/mL (≈ 0.626 µM). Moreover, the minimum inhibitory concentration (MIC) against Morganella morganii came out at 1 µg/mL (≈ 2.5 µM); in experiment [6], 0.25 µg/mL (≈ 0.626 µM); in the experiment with Pseudomonas aeruginosa [7], 8 µg/mL (≈ 20 µM); against Bacillus cereus, 0.25 µg/mL (≈ 0.626 µM); against Bacillus subtilis it was 0.015 µg/mL (≈ 0.0376 µM).
As to `CC1(N)CN(c2cc3c(cc2F)c(=O)c(C(=O)O)cn3-c2ccc(F)cc2F)C1`, the MIC against Proteus vulgaris is 0.25 µg/mL (≈ 0.62 µM); with Staphylococcus aureus [1] it was 0.25 µg/mL (≈ 0.62 µM); against Escherichia coli [2] it was 0.12 µg/mL (≈ 0.298 µM); with Enterobacter cloacae, 0.25 µg/mL (≈ 0.62 µM); in the experiment on Enterococcus faecalis, 0.12 µg/mL (≈ 0.298 µM); in the experiment with Klebsiella pneumoniae it was 0.12 µg/mL (≈ 0.298 µM). In addition, the minimum inhibitory concentration (MIC) with Morganella morganii is 0.25 µg/mL (≈ 0.62 µM); in [6], 0.25 µg/mL (≈ 0.62 µM); in the experiment with Pseudomonas aeruginosa [7] it was 2 µg/mL (≈ 4.96 µM); with Bacillus cereus it was 0.25 µg/mL (≈ 0.62 µM); against Bacillus subtilis it was 0.12 µg/mL (≈ 0.298 µM).
As to `CN(C)C1CN(c2cc3c(cc2F)c(=O)c2c(=O)[nH]sc2n3C2CC2)C1`, the minimal inhibitory concentration (MIC) with Proteus vulgaris came out at 0.06 µg/mL (≈ 0.16 µM); in the experiment with Staphylococcus aureus [1] it was 0.06 µg/mL (≈ 0.16 µM); in the experiment on Escherichia coli [2], 0.03 µg/mL (≈ 0.0801 µM); with Enterobacter cloacae it was 0.06 µg/mL (≈ 0.16 µM); in the experiment on Enterococcus faecalis, 0.5 µg/mL (≈ 1.34 µM); in the experiment with Klebsiella pneumoniae it was 0.06 µg/mL (≈ 0.16 µM). Also, the MIC in the experiment on Morganella morganii worked out at 0.06 µg/mL (≈ 0.16 µM); in [6], 0.06 µg/mL (≈ 0.16 µM); against Pseudomonas aeruginosa [7], 1 µg/mL (≈ 2.67 µM); in the experiment on Bacillus cereus it was 0.12 µg/mL (≈ 0.32 µM); in the experiment on Bacillus subtilis, 0.03 µg/mL (≈ 0.0801 µM).
